We go through 12 compounds from ChEMBL document CHEMBL1144181, “Achiral oligoamines as versatile tool for the development of aspartic protease inhibitors” (Bioorg Med Chem, 2008).

The target in one assay is Protease (Human immunodeficiency virus 1, UniProt Q9YQ12). Kind of assay: Inhibition of recombinant HIV1 protease expressed in Escherichia coli by fluorescence technique.
The nature of assay [1]: Inhibition of pig pepsin by fluorescence technique. Also on record: species or system Sus scrofa.
The nature of assay [2]: Inhibition of Plasmodium recombinant plasmepsin-4 expressed in Escherichia coli by fluorescence technique. Summed up:
(§1)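 The recombinant enzyme was expressed in E. coli and purified. It was assayed at room temperature in 100 mM NaAc, pH 4.5, with 1 mg/mL BSA and 4% final DMSO. The substrate was Abz-Thr-Ile-Nle-(p-NO2-Phe)-Gln-Arg-NH2, read by fluorescence increase (ex 337, em 410 nm). IC50 came from nonlinear regression of vi/v0 versus inhibitor concentration, and Ki = IC50/[1+(S/Km)].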

A further assay deals with T1, Renin (Homo sapiens, UniProt P00797).
T1 sequence (P00797 whole entry): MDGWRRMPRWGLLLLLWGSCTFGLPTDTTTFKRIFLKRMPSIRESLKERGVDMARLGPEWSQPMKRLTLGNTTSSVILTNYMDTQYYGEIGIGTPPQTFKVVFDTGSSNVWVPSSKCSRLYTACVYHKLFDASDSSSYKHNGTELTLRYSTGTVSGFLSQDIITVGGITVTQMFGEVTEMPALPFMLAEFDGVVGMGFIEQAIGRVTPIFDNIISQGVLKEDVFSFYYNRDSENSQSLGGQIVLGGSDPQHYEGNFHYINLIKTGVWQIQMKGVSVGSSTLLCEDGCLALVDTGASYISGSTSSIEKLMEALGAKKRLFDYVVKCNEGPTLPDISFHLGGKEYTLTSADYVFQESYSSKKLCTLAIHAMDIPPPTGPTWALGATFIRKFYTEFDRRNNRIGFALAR
The experiment in a line: Inhibition of recombinant renin by fluorescence technique.

The target in another assay is Beta-secretase 1 (Homo sapiens, UniProt P56817). Kind of assay: Inhibition of recombinant beta secretase 1 by fluorescence technique.
Assay [3] can be described thus: Inhibition of Plasmodium recombinant plasmepsin-2 expressed in Escherichia coli by fluorescence technique. The method, boiled down:
as §1

Sequence of Protease (Q9YQ12 whole entry): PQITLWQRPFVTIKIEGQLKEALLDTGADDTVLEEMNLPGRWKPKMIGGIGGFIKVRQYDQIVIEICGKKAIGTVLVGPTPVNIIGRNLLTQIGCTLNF
Sequence of Beta-secretase 1 (P56817 whole entry): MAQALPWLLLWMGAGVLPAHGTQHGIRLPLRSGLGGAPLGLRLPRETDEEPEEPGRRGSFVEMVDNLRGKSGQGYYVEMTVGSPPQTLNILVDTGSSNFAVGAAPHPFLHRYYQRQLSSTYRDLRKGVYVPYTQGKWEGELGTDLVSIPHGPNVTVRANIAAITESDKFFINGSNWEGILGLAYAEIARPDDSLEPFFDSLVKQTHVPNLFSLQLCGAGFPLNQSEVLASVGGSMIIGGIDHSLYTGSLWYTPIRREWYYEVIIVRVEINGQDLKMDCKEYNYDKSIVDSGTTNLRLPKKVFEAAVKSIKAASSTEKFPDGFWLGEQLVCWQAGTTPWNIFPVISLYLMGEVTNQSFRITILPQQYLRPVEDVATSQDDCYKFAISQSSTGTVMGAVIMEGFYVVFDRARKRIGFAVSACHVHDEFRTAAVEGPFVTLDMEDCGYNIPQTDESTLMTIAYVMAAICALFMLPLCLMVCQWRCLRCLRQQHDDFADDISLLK

Regarding `CC(C)CN(C[C@@H](O)[C@H](Cc1ccccc1)NC(=O)O[C@H]1CCOC1)S(=O)(=O)c1ccc(N)cc1`, the Ki at Protease came to 0.9 µM.
Take `O=S(=O)(c1ccccc1)N(CCNCCN(Cc1ccccc1)S(=O)(=O)c1ccccc1)Cc1ccccc1`: the Ki in assay [1] amounted to 5.7 µM; in assay [2], 36 µM; on Protease, 3.8 µM; in assay [3], 7 µM. Also, the IC50 on Renin and on Beta-secretase 1 was > 250 µM throughout.
Consider `O=C(Cc1ccccc1)N(CCCNCCCN(Cc1ccccc1)C(=O)Cc1ccccc1)Cc1ccccc1`, for which the concentration for half-maximal inhibition (IC50) (in assay [1]; at Protease; on Beta-secretase 1) was > 250 µM throughout. In addition, the values for the inhibition constant Ki (in assay [2]; at Renin; in assay [3]) were 170 µM, 16 µM and 120 µM, respectively.
As for `O=S(=O)(c1ccccc1)N(CCCNCCCN(Cc1ccccc1)S(=O)(=O)c1ccccc1)Cc1ccccc1`, the half-inhibitory concentration (IC50) (in assay [1]; at Renin; at Protease) was > 250 µM in each case. The Ki worked out at 42 µM in assay [2], 150 µM at Beta-secretase 1 and 21 µM in assay [3].
Turning to `O=C(Cc1ccccc1)N(CCCNCCN(Cc1ccccc1)C(=O)Cc1ccccc1)Cc1ccccc1`, the concentration for half-maximal inhibition (IC50) (in assay [1]; on Renin; on Protease; at Beta-secretase 1) was > 250 µM in each case. The Ki in assay [2] stood at 56 µM; in assay [3] it was 63 µM.
Take `O=C(Cc1ccccc1)N(CCNCCN(Cc1ccccc1)C(=O)Cc1ccccc1)Cc1ccccc1`: the IC50 (in assay [1]; at Protease; at Beta-secretase 1) was > 250 µM in each case. The values for the inhibition constant Ki (in assay [2]; at Renin; in assay [3]) were 98 µM, 5.7 µM and 91 µM, respectively.
As to `CC(C)CN(CCNCCN(CC(C)C)S(=O)(=O)c1ccc(N)cc1)S(=O)(=O)c1ccc(N)cc1`, the Ki in assay [1] was determined as 4.8 µM; in assay [2] it was 56 µM; in assay [3], 6.8 µM. In addition, the concentration for half-maximal inhibition (IC50) on Renin and on Beta-secretase 1 was > 250 µM throughout.
For the compound `Nc1ccc(S(=O)(=O)N(CCCNCCN(Cc2ccccc2)S(=O)(=O)c2ccc(N)cc2)Cc2ccccc2)cc1`, the concentration for half-maximal inhibition (IC50) (in assay [1]; at Renin; at Protease; on Beta-secretase 1) was > 250 µM throughout. In addition, the Ki in assay [2] came to 7.5 µM; in assay [3] it was 22 µM.
`Nc1ccc(S(=O)(=O)N(CCCNCCCN(Cc2ccccc2)S(=O)(=O)c2ccc(N)cc2)Cc2ccccc2)cc1`: the Ki in assay [1] was 4 µM; in assay [2] it was 20 µM; on Beta-secretase 1, 64 µM; in assay [3], 2.8 µM. The IC50 at Renin and at Protease was > 250 µM each time.
Consider `Nc1ccc(S(=O)(=O)N(CCNCCN(Cc2ccccc2)S(=O)(=O)c2ccc(N)cc2)Cc2ccccc2)cc1`, for which the Ki in assay [1] was determined as 3.9 µM; in assay [2], 7.5 µM; in assay [3], 4.2 µM. Moreover, the IC50 on Renin and on Beta-secretase 1 was > 250 µM each time.
Take `O=S(=O)(c1ccccc1)N(CCCNCCN(Cc1ccccc1)S(=O)(=O)c1ccccc1)Cc1ccccc1`: the Ki in assay [1] turned out to be 15 µM; in assay [2] it was 17 µM; on Protease, 14 µM; in assay [3], 18 µM. Besides, the IC50 on Renin and at Beta-secretase 1 was > 250 µM throughout.
As for `CC(C)CN(CCNCCN(CC(C)C)S(=O)(=O)c1ccccc1)S(=O)(=O)c1ccccc1`, the inhibition constant (Ki) is 4.5 µM in assay [1], 87 µM in assay [2], 10 µM on Protease and 23 µM in assay [3]. The concentration for half-maximal inhibition (IC50) on Renin and on Beta-secretase 1 was > 250 µM in each case.
